How the values were obtained:
[1] = tested on: human sarcoma cell lines bearing the EWS/FLI‐1 chromosome translocation (TC‐71, SK‐N‐MC, SK‐ES‐1); assay: Anti-proliferative activity; assay type: cell-based; details: 72 h
TrkA = TrkA (Homo sapiens, UniProt P04629); assay: Kinase inhibition profiling at 100 nmol/L; assay type: biochemical
[2] = tested on: human multiple myeloma cell lines (KMS‐12‐BM, LP‐1, NCI‐H929); assay: Anti-proliferative activity; assay type: cell-based; details: 72 h
[3] = Plasma protein binding, equilibrium dialysis; assay type: in vitro ADME; details: human, pH 7.2
Src = Src (Homo sapiens, UniProt P12931); assay: Kinase inhibition profiling at 100 nmol/L; assay type: biochemical; details: read-out: Inhibition at 100 nmol/L
[4] = molecular target: fms‐like tyrosine kinase‐1 (Homo sapiens, UniProt P17948); assay: Kinase inhibition profiling at 100 nmol/L; assay type: biochemical; details: read-out: Inhibition at 100 nmol/L
[5] = tested on: IGF‐1‐induced tyrosine phosphorylation of IGF‐1R in HT‐29/GFP cells; assay: In vitro signal transduction assay; assay type: cell-based, human; details: 30 nmol/L, 2 hours
Summary of the method: (§1)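 HT-29/GFP colon cancer cells in culture exposed to test compound, then stimulated with human IGF-1 or human insulin; receptor tyrosine phosphorylation and downstream signalling assessed across a concentration series.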

SCID mice = assay: Hyperglycemia and hyperinsulinemia in mice; assay type: in vivo, mouse; details: oral 10, 20, 40, 80 mg/kg
[6] = tested on: phosphorylation of Erk in HT‐29/GFP cells; assay: In vitro signal transduction assay; assay type: cell-based, human; details: up to 30 nmol/L
Summary of the method: as §1

IR = IR (Homo sapiens, UniProt P06213); assay: Kinase inhibition profiling at 100 nmol/L; assay type: biochemical; details: read-out: Inhibition at 100 nmol/L
[7] = tested on: insulin‐induced tyrosine phosphorylation of IR in HT‐29/GFP cells; assay: In vitro signal transduction assay; assay type: cell-based, human; details: 10 nmol/L, 2 hours
Summary of the method: as §1

Jak2 = Jak2 (Homo sapiens, UniProt O60674); assay: Kinase inhibition profiling at 100 nmol/L; assay type: biochemical
IGF‐1R = IGF‐1R (Homo sapiens, UniProt P08069); assay: Kinase inhibition profiling at 100 nmol/L; assay type: biochemical; details: read-out: Inhibition at 100 nmol/L
[8] = Pharmacokinetic study in mice, single oral dose; assay type: in vivo, mouse; details: for Mean area under the plasma concentration–time curve from time 0 to 24 h / Mean maximum plasma concentration: male SCID mice
Summary of the method: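 Single oral dose of 2, 10 or 20 mg/kg to male mice; plasma sampled over 0–24 h; Cmax, Tmax, elimination half-life and AUC0–24 reported as mean ± SD, n = 3.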

Btc = assay: Kinase inhibition profiling at 100 nmol/L; assay type: biochemical, human
[9] = tested on: HT‐29/GFP colon cancer xenograft; assay: HT-29/GFP xenograft model; assay type: in vivo, mouse; details: 40 mg/kg orally once daily for 14 days, SCID mice
[10] = tested on: panel of human malignant cell lines; assay: Correlation of antiproliferative activity with anti‐IGF‐1 antibody KM1468; assay type: cell-based; details: range of human malignant cell lines (Fig. S1a)
[11] = tested on: patients with advanced solid tumors; assay: Phase I first-in-human study: pharmacodynamics; assay type: in vivo
Summary of the method: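 Open-label 3+3 dose-escalation/de-escalation study. After a 1-week observation period, the test compound was given orally once daily, continuously, after an overnight fast. On pharmacodynamic sampling days, fasting continued until 2 h post-dose. Plasma glucose and insulin were sampled between days 1 and 29, at pre-dose and at 1, 2 and 24 h post-dose. Only the fasting time points were evaluable.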

focal adhesion kinase = focal adhesion kinase (Homo sapiens, UniProt Q05397); assay: Kinase inhibition profiling at 100 nmol/L; assay type: biochemical; details: read-out: Inhibition at 100 nmol/L
[12] = male, SCID, mouse, plasma, po, 20 mg/kg
[13] = patients, 37.5 and 50 mg, 1 and 2 h post‐dose

Sequence of TrkA (P04629 33-796): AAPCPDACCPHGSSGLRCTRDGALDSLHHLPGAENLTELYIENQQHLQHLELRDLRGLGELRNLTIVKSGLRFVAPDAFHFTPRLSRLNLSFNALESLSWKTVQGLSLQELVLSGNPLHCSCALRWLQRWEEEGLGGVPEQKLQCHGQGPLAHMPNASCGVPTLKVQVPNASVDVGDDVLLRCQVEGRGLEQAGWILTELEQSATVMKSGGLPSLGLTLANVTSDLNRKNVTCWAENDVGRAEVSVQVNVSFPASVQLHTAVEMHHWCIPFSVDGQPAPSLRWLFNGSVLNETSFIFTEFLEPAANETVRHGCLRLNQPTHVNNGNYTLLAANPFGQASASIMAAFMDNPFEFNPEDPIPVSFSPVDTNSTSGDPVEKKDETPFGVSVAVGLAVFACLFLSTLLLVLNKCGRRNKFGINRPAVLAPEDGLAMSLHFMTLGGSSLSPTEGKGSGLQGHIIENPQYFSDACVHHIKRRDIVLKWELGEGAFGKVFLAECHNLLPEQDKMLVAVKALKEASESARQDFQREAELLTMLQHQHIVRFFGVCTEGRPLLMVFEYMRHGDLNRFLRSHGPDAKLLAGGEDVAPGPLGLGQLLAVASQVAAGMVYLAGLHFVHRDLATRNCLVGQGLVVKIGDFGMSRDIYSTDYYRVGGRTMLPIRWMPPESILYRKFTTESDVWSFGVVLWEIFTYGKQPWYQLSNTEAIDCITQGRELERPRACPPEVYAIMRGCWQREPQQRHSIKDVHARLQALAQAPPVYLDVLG
Sequence of Jak2 (O60674 whole entry): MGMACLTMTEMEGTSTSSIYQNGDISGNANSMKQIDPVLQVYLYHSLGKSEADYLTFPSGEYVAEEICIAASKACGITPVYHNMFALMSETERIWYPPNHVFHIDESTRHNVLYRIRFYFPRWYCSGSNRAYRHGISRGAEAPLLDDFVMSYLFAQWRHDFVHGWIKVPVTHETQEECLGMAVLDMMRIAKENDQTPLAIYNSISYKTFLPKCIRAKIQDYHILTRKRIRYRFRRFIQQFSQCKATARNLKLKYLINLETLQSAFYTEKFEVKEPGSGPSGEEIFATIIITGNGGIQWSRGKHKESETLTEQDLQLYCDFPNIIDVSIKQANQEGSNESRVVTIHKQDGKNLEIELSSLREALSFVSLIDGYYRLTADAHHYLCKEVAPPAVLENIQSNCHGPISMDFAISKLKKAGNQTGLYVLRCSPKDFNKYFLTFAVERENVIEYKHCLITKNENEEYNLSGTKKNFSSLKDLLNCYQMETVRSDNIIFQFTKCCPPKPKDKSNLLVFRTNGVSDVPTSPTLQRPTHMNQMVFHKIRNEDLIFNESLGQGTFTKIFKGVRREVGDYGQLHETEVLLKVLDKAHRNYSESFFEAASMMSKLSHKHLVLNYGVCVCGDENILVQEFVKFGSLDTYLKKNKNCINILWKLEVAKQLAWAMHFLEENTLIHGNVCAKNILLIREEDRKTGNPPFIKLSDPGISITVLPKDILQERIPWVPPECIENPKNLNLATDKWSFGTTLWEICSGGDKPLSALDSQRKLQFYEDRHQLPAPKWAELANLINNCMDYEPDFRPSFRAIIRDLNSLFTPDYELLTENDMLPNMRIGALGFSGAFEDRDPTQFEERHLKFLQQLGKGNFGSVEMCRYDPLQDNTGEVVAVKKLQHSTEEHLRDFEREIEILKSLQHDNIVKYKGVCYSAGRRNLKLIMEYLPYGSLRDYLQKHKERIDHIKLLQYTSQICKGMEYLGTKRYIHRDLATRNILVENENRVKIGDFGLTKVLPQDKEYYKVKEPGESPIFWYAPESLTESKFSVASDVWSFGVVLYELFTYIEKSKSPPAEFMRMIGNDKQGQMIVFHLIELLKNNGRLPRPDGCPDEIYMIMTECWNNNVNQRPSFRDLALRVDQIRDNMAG
Sequence of IR (P06213 28-1382): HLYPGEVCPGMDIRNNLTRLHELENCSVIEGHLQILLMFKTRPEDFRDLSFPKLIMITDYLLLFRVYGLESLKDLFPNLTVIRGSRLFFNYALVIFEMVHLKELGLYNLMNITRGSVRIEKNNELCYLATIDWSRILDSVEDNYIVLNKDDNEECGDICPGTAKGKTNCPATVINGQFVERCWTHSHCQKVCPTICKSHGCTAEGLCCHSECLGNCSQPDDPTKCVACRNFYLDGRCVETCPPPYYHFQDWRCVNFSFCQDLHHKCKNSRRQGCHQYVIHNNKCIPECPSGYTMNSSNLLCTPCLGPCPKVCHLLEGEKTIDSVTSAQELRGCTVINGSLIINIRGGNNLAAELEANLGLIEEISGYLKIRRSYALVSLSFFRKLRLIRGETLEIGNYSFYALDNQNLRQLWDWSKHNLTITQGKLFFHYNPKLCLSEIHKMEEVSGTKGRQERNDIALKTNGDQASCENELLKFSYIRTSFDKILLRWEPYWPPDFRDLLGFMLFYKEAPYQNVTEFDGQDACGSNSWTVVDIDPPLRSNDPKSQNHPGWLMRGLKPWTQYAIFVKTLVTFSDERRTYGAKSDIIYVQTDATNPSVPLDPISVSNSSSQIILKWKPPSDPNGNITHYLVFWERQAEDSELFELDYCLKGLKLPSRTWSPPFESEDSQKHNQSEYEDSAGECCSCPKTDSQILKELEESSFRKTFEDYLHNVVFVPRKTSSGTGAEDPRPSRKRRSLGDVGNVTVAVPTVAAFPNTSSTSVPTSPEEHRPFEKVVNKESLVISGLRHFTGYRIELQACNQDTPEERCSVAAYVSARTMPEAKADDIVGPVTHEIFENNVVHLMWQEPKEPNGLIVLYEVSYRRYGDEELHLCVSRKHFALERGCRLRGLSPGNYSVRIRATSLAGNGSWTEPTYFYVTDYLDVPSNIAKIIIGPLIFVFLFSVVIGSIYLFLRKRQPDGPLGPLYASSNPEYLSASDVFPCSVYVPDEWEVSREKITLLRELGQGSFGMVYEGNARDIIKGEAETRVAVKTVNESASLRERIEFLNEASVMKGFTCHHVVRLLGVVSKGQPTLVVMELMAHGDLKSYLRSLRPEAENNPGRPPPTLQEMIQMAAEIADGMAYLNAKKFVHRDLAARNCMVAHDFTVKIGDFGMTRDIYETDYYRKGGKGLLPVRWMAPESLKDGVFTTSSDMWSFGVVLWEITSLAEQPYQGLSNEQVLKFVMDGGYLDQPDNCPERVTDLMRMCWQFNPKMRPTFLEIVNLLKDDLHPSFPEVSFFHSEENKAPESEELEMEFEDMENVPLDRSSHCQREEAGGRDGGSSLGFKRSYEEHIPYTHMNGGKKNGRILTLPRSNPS
Sequence of focal adhesion kinase (Q05397 whole entry): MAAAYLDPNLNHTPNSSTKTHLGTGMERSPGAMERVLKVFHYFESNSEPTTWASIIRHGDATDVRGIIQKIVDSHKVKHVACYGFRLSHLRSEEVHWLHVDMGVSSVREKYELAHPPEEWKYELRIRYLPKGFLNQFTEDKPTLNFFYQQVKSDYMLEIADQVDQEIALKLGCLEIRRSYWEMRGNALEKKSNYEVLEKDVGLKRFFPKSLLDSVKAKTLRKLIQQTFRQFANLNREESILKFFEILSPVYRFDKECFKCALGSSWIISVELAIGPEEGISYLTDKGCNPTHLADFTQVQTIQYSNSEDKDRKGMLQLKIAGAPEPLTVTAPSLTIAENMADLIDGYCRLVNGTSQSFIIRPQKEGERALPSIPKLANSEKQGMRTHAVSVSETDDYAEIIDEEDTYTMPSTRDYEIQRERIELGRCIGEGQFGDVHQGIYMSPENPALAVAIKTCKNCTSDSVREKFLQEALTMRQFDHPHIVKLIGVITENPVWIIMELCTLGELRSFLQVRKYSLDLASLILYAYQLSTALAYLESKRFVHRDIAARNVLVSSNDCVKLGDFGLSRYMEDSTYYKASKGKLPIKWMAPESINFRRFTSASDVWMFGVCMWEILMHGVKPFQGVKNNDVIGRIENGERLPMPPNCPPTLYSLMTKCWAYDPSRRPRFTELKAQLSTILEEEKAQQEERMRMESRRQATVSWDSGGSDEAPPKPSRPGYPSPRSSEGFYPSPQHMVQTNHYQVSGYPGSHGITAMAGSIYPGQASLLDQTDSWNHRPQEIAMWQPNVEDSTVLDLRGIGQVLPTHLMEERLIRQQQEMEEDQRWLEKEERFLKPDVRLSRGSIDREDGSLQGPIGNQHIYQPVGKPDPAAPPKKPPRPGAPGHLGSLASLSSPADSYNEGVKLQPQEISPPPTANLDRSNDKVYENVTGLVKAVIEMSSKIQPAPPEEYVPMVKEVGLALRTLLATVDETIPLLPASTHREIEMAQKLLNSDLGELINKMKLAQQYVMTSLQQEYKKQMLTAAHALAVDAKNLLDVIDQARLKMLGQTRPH
Sequence of Src (P12931 whole entry): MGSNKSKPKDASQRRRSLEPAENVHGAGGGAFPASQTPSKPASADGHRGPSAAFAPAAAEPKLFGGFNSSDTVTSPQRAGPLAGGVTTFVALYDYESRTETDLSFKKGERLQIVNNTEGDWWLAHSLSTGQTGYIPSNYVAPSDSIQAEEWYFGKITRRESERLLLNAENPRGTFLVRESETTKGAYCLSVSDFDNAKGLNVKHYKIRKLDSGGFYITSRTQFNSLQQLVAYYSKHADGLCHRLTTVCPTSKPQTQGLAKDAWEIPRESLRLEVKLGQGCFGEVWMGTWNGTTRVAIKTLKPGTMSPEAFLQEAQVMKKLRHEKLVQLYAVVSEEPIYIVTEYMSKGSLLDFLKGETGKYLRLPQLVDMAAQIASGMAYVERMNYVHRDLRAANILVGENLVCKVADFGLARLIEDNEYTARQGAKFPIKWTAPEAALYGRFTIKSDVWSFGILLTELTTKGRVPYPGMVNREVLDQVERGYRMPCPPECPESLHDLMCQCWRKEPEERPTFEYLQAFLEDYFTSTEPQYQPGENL

For `Cc1ccsc1C(=O)Nc1cc(CN2CCN(C(=O)CO)CC2)ccc1/C=C/c1n[nH]c2ccccc12` [KW‐2450], which GI50 [1] is on record?
The GI50 was 3.2 to 11 nM.

What about the “Inhibition at 100 nmol/L” value (TrkA; TrkA, 100 nmol/L) of the same compound?
The value was 101.1%.

And the inhibition at 0.1 µM (TrkA; read-out: Inhibition at 100 nmol/L, TrkA, 100 nmol/L)?
The inhibition at 0.1 µM was greater than 90%.

What about the GI50 [2] of the same compound?
Its GI50 is 11 to 19 nM.

And the fraction unbound at 6 h [3]?
The fraction unbound at 6 h was 0.009 to 0.016.

And the inhibition at 0.1 µM (Src)?
Its inhibition at 0.1 µM is 53.8%.

And the inhibition at 0.1 µM [4]?
The inhibition at 0.1 µM was greater than 90%.

What about the “Inhibition of IGF‐1‐induced tyrosine phosphorylation of IGF‐1R” value [5] of the same compound?
Its value is “complete inhibition”.

And the Plasma glucose level (SCID mice)?
The Plasma glucose level was “elevated levels”.

What about the Plasma insulin level (SCID mice) of the same compound?
Its Plasma insulin level is “elevated levels”.

What about the “Inhibitory activity against phosphorylation of Erk” value [6] of the same compound?
The value was “without any inhibitory activity”.

And the inhibition at 0.1 µM (IR)?
The inhibition at 0.1 µM was 95.6%.

And the “Inhibition of insulin‐induced tyrosine phosphorylation of IR” value [7]?
Its value is “significant degree of inhibition”.

What about the “Inhibition at 100 nmol/L” value (Jak2; Jak2, 100 nmol/L) of the same compound?
The value was 93.4%.

And the inhibition at 0.1 µM (Jak2; read-out: Inhibition at 100 nmol/L, Jak2, 100 nmol/L)?
The inhibition at 0.1 µM was greater than 90%.

And the inhibition at 0.1 µM (IGF‐1R)?
The inhibition at 0.1 µM was 94.1%.

And the “Mean area under the plasma concentration–time curve from time 0 to 24 h” value (“Mean area” for short) ([8]; oral 2 mg/kg)?
Its value is 136 ng/h/mL.

What about the “Mean maximum plasma concentration” value ([8]; oral 2 mg/kg) of the same compound?
The value was 37.4 ng/mL.

And the “Mean area” value ([8]; oral 10 mg/kg)?
Its value is 1320 ng/h/mL.

What about the “Mean maximum plasma concentration” value ([8]; oral 10 mg/kg) of the same compound?
Its value is 568 ng/mL.

And the “Mean area” value ([8]; oral 20 mg/kg)?
Its value is 3190 ng/h/mL.

What about the “Mean maximum plasma concentration” value ([8]; oral 20 mg/kg) of the same compound?
Its value is 1510 ng/mL.

What about the Tmax [8, 12] of the same compound?
Its Tmax is 0.25 to 1 h.

And the half-life [8, 12]?
The half-life was 3.71 to 3.99 h.

And the “Inhibition at 100 nmol/L” value (Btc)?
The value was 63.2%.

What about the “In vivo growth inhibitory activity” value [9] of the same compound?
The value was “modest in vivo growth inhibitory activity”.

What about the “Correlation of degree of in vitro inhibition with that induced by anti‐IGF‐1 antibody KM1468” value [10] of the same compound?
The value was “highly correlated”.

And the “Patients with insulin values above the upper limit of quantitation (300 μU/mL)” value ([11]; 37.5‐mg cohort)?
The value was “five”.

What about the “Patients with insulin values above the upper limit of quantitation (300 μU/mL)” value ([11]; 50‐mg cohort) of the same compound?
Its value is “three”.

And the Fasting glucose [11, 13]?
The Fasting glucose was “Elevations in fasting glucose”.

What about the Fasting insulin [11, 13] of the same compound?
Its Fasting insulin is “Elevations”.

What about the inhibition at 0.1 µM (focal adhesion kinase) of the same compound?
The inhibition at 0.1 µM was greater than 90%.
